The results in this text go back to ChEMBL document CHEMBL1275462 (Antimicrob Agents Chemother, 2008).

Values after ≈ are worked out from the molar mass of the structure shown. Active and inactive are the calls of the source.

For assay [1], the system named is Staphylococcus aureus. As to the kind of experiment: Antimicrobial activity against methicillin-resistant Staphylococcus aureus HPV107 by Etest. Type of assay: functional. Summed up: (§1)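 Etest (manufacturer's method) and population analysis: overnight cultures serially diluted and plated on TSA with increasing oxacillin or BPR, CFU counted after 48 h at 37°C. Colonies from subpopulations growing at high oxacillin or BPR were picked, restreaked on antibiotic-free TSA for three passages, then retested by population analysis.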

The subject of assay [2] is Staphylococcus aureus. As to the kind of experiment: Antimicrobial activity against methicillin-resistant Staphylococcus aureus HU25 assessed as concentration required for bacterial subpopulation growth. Type of assay: functional. Summed up:
as §1

The test system of assay [3] is Staphylococcus aureus. Description: Antimicrobial activity against methicillin-resistant Staphylococcus aureus HAR24 assessed as concentration required for bacterial subpopulation growth. Type of assay: functional. The gist of the method: as §1
In assay [4] the test system is Staphylococcus aureus. Description: Antimicrobial activity against methicillin-resistant Staphylococcus aureus HPV107 assessed as concentration required for bacterial subpopulation growth. The class given is functional. Summed up: as §1
Assay [5] relates to Staphylococcus aureus. Description: Antimicrobial activity against methicillin-resistant Staphylococcus aureus USA300 by Etest. The class given is functional. The gist of the method: as §1
Assay [6] deals with T1, MecA (Staphylococcus aureus, UniProt Q7DHH4).
T1 sequence (Q7DHH4 whole entry): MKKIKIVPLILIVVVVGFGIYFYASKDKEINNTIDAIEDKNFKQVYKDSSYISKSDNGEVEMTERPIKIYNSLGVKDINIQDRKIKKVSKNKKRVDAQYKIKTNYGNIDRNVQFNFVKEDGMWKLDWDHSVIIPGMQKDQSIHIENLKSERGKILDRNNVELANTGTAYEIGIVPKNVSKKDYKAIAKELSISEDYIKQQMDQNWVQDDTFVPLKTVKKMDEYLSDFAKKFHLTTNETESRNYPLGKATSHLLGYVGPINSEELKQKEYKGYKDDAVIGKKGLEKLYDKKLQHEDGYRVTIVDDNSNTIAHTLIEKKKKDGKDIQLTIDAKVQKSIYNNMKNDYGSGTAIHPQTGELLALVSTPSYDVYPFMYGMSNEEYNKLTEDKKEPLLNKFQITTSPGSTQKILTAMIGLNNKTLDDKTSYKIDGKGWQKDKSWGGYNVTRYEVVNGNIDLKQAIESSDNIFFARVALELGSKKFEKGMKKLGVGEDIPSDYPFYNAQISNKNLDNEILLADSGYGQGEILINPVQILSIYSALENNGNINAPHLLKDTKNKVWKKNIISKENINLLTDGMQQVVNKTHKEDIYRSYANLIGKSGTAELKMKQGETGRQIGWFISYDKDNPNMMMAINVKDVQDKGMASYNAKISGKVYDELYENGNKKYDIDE
As to the kind of experiment: Inhibition of methicillin-resistant Staphylococcus aureus COL PBP2a by competitive assay. Details: species or system Staphylococcus aureus subsp. aureus COL. The gist of the method:
(§2)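 Purified soluble PBP 2A (mecA expressed in E. coli, 97% pure) at 0.8 µM, preincubated with drug 30 min at 30°C. Then 20 µM Bocillin FL added for 10 min at 37°C, quenched with SDS-PAGE buffer and boiled. Drug range 0.5–20 µM; for IC50, BPR 0.5–200 µM or oxacillin 5–6,000 µM. Curve fitting.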

In assay [7] the test system is Staphylococcus aureus. Description: Antimicrobial activity against methicillin-resistant Staphylococcus aureus HDE288 assessed as concentration required for minimum inhibition of oxacillin-resistant subpopulation growth by Etest. The class given is functional. The gist of the method:
as §1

The subject of assay [8] is Staphylococcus aureus. As to the kind of experiment: Antimicrobial activity against methicillin-resistant Staphylococcus aureus HAR24 assessed as concentration required for minimum inhibition of oxacillin-resistant subpopulation growth by Etest. The class given is functional. The gist of the method: as §1
For assay [9], the system named is Staphylococcus aureus. As to the kind of experiment: Antimicrobial activity against methicillin-resistant Staphylococcus aureus HDE288 assessed as concentration required for bacterial subpopulation growth. The class given is functional. The gist of the method:
as §1

For assay [10], the system named is Staphylococcus aureus. Description: Antimicrobial activity against methicillin-resistant Staphylococcus aureus HPV107 assessed as concentration required for minimum inhibition of oxacillin-resistant subpopulation growth by Etest. The class given is functional. The gist of the method:
as §1

Assay [11] addresses T2, MecA (Staphylococcus aureus) (UniProt Q7DHH4).
T2 sequence (whole entry): T1 sequence (Q7DHH4 whole entry)
Description: Inhibition of methicillin-resistant Staphylococcus aureus 67-O PBP2a by competitive assay.

The target in assay [12] is T2, MecA (Staphylococcus aureus). As to the kind of experiment: Inhibition of methicillin-resistant Staphylococcus aureus COL PBP2a at 10 uM by competitive assay. The note with it: Staphylococcus aureus subsp. aureus COL. Summed up: as §2
For assay [13], the system named is Staphylococcus aureus. As to the kind of experiment: Antimicrobial activity against methicillin-resistant Staphylococcus aureus USA300 assessed as concentration required for minimum inhibition of oxacillin-resistant subpopulation growth by Etest. Type of assay: functional. The gist of the method:
as §1

Assay [14] deals with Staphylococcus aureus. Description: Antimicrobial activity against methicillin-resistant Staphylococcus aureus HAR22 assessed as concentration required for minimum inhibition of oxacillin-resistant subpopulation growth by Etest. Type of assay: functional. Summed up: as §1
For assay [15], the system named is Staphylococcus aureus. As to the kind of experiment: Antimicrobial activity against vancomycin-intermediate Staphylococcus aureus JH9 obtained from bacteremic patient by Etest. Type of assay: functional. The gist of the method: (§3)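 Etest and population analysis: overnight cultures plated on TSA with increasing vancomycin, oxacillin or BPR, CFU counted after 48 h at 37°C. For VRSA strains, vancomycin plates also run with constant 1 µg/ml BPR. Vancomycin Etest read after overnight 37°C incubation on TSA with or without 1 µg/ml BPR.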

In assay [16] the test system is Staphylococcus aureus. As to the kind of experiment: Antimicrobial activity against methicillin-resistant Staphylococcus aureus BK2464 assessed as concentration required for minimum inhibition of oxacillin-resistant subpopulation growth by Etest. Type of assay: functional. The gist of the method:
as §1

In assay [17] the test system is Staphylococcus aureus. Description: Antimicrobial activity against methicillin-resistant Staphylococcus aureus BK2464 assessed as concentration required for bacterial subpopulation growth. The class given is functional. The gist of the method:
as §1

In assay [18] the test system is Staphylococcus aureus. Description: Antimicrobial activity against methicillin-resistant Staphylococcus aureus HAR22 by Etest. Type of assay: functional. The gist of the method:
as §1

Assay [19] deals with Staphylococcus aureus. Description: Antimicrobial activity against vancomycin-resistant Staphylococcus aureus VRS1 by Etest. The class given is functional. The gist of the method:
as §3

Assay [20] has as its system Staphylococcus aureus. Description: Antimicrobial activity against methicillin-resistant Staphylococcus aureus COL by Etest. Type of assay: functional. The gist of the method: as §1
In assay [21] the test system is Staphylococcus aureus. Description: Antimicrobial activity against methicillin-resistant Staphylococcus aureus BK2529 assessed as concentration required for minimum inhibition of oxacillin-resistant subpopulation growth by Etest. Type of assay: functional. The gist of the method: as §1
For assay [22], the system named is Staphylococcus aureus. As to the kind of experiment: Antimicrobial activity against methicillin-resistant Staphylococcus aureus USA300 assessed as concentration required for bacterial subpopulation growth. Type of assay: functional. Summed up:
as §1

Assay [23] has as its system Staphylococcus aureus. As to the kind of experiment: Antimicrobial activity against methicillin-resistant Staphylococcus aureus HDE288 by Etest. Type of assay: functional. Summed up: as §1
Assay [24] relates to Staphylococcus aureus. Description: Antimicrobial activity against methicillin-resistant Staphylococcus aureus HAR22 assessed as concentration required for bacterial subpopulation growth. Type of assay: functional. Summed up:
as §1

For assay [25], the system named is Staphylococcus aureus. As to the kind of experiment: Antimicrobial activity against methicillin-resistant Staphylococcus aureus E2125 assessed as concentration required for minimum inhibition of oxacillin-resistant subpopulation growth by Etest. Type of assay: functional. The gist of the method:
as §1

For assay [26], the system named is Staphylococcus aureus. As to the kind of experiment: Antimicrobial activity against oxacillin-resistant Staphylococcus aureus COLVA harboring Tn1546 transposon by Etest. Type of assay: functional. Summed up: as §3
Assay [27] has as its system Staphylococcus aureus. As to the kind of experiment: Antimicrobial activity against methicillin-resistant Staphylococcus aureus HU25 by Etest. Type of assay: functional. Summed up: as §1
For assay [28], the system named is Staphylococcus aureus. As to the kind of experiment: Antimicrobial activity against methicillin-resistant Staphylococcus aureus BK2529 assessed as concentration required for bacterial subpopulation growth. The class given is functional. The gist of the method:
as §1

The test system of assay [29] is Staphylococcus aureus. Description: Bactericidal activity against methicillin-resistant Staphylococcus aureus COL assessed as reduction in viable bacterial titer after 24 hrs at 10 times MIC. The class given is functional, organism-based. Summed up: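 Time-kill: exponentially growing COL cultures (OD620 0.2, about 10^8 CFU/ml at zero time) given 10× MIC of drug under aerobic conditions. Untreated control. Aliquots taken at intervals, serially diluted, plated on TSA, colonies counted after 48 h at 37°C.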

Assay [30] deals with T2, MecA (Staphylococcus aureus). Description: Displacement of benzyl-[14C]penicillin from Staphylococcus aureus PBP2a RU130 mutant at 2500 ug/ml by in vitro competitive assay. The note with it: Staphylococcus aureus subsp. aureus COL. The gist of the method:
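Membranes from PBP 2 insertional mutant RU130 (Tn551 in transpeptidase domain), late exponential phase, 150 µg protein, preincubated with increasing oxacillin or BPR 10 min at 30°C. Then labelled with 20 µg/ml benzyl[14C]penicillin 10 min at 37°C and stopped with excess unlabelled penicillin in SDS. SDS-PAGE with phosphor screen exposure for 2 weeks.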

For assay [31], the system named is Staphylococcus aureus. As to the kind of experiment: Antimicrobial activity against methicillin-resistant Staphylococcus aureus E2125 assessed as concentration required for bacterial subpopulation growth. Type of assay: functional. Summed up:
as §1

Assay [32] deals with Staphylococcus aureus. As to the kind of experiment: Antimicrobial activity against methicillin-resistant Staphylococcus aureus E2125 by Etest. Type of assay: functional. The gist of the method: as §1
The subject of assay [33] is Staphylococcus aureus. Description: Antimicrobial activity against methicillin-resistant Staphylococcus aureus COL assessed as reduction in viable bacterial titer after 24 hrs in presence of 10 times compound MIC. The class given is functional.
Assay [34] concerns Staphylococcus aureus. Description: Antimicrobial activity against methicillin-resistant Staphylococcus aureus HAR24 by Etest. Type of assay: functional. The gist of the method:
as §1

For assay [35], the system named is Staphylococcus aureus. As to the kind of experiment: Antimicrobial activity against vancomycin-intermediate Staphylococcus aureus Mu50 by Etest. The class given is functional. The gist of the method: as §3
Assay [36] concerns Staphylococcus aureus. Description: Antimicrobial activity against methicillin-resistant Staphylococcus aureus BK2529 by Etest. Type of assay: functional. Summed up: as §1
The subject of assay [37] is Staphylococcus aureus. As to the kind of experiment: Antimicrobial activity against methicillin-resistant Staphylococcus aureus BK2464 by Etest. The class given is functional. The gist of the method: as §1

For `Cc1onc(-c2ccccc2)c1C(=O)N[C@@H]1C(=O)N2[C@@H]1SC(C)(C)[C@@H]2C(=O)O` [OXACILLIN], the minimum inhibitory concentration (MIC) in [1] was 0.8 µg/mL (≈ 1.99 µM); in [5], 0.8 µg/mL (≈ 1.99 µM); in assay [15], 3 µg/mL (≈ 7.47 µM); in assay [18], 100 µg/mL (≈ 249 µM); in assay [19] it was more than 800 µg/mL; in [20], more than 800 µg/mL. Also, the minimal inhibitory concentration (MIC) is 0.8 µg/mL (≈ 1.99 µM) in assay [23]; 800 µg/mL (≈ 1990 µM) in [26]; 400 µg/mL (≈ 996 µM) in [27]; 6 µg/mL (≈ 14.9 µM) in assay [32]; 100 µg/mL (≈ 249 µM) in assay [34]; more than 800 µg/mL in [35]. In addition, the results for the MIC in assay [36] and in [37] were 1.5 µg/mL (≈ 3.74 µM) and 12.5 µg/mL (≈ 31.1 µM), respectively. Further, the Activity in [2] was 800 µg/mL; in [3], 800 µg/mL; in assay [4] it was 400 µg/mL; in [7] it was 200 µg/mL; in assay [8], 800 µg/mL; in [9], 400 µg/mL. Further, the Activity in [10] came out at 100 µg/mL; in [11], 300 µg/mL; in assay [13] it was 400 µg/mL; in [14], 800 µg/mL; in [16] it was 200 µg/mL; in assay [17], 400 µg/mL. For the same compound, the Activity came to 200 µg/mL in [21]; 800 µg/mL in assay [22]; 400 µg/mL in assay [24]; 400 µg/mL in assay [25]; 400 µg/mL in [28]; 400 µg/mL in assay [31]. Also, the IC50 in assay [6] was determined as 710 µM. For the same compound, in [12], the inhibition worked out at 5%. Moreover, in assay [29], the result was inactive. Besides, in assay [30], the outcome was Active. The fold reduction in CFU in [33] was 1000 fold.
Consider `CN[C@H](CC(C)C)C(=O)N[C@H]1C(=O)N[C@@H](CC(N)=O)C(=O)N[C@H]2C(=O)N[C@H]3C(=O)N[C@H](C(=O)N[C@H](C(=O)O)c4cc(O)cc(O)c4-c4cc3ccc4O)[C@H](O)c3ccc(c(Cl)c3)Oc3cc2cc(c3O[C@@H]2O[C@H](CO)[C@@H](O)[C@H](O)[C@H]2O[C@H]2C[C@](C)(N)[C@H](O)[C@H](C)O2)Oc2ccc(cc2Cl)[C@H]1O` [VANCOMYCIN], for which the minimal inhibitory concentration (MIC) in assay [15] was 6 µg/mL (≈ 4.14 µM); in assay [19], more than 800 µg/mL; in assay [26], 800 µg/mL (≈ 552 µM); in [35] it was 6 µg/mL (≈ 4.14 µM).

As a reminder, the MIC is the smallest concentration in the dilution series that meets the test's criterion for growth inhibition. High values mean weaker potency, low ones greater potency. For orientation: IC50 means the concentration that inhibits the measured activity by half. The low end stands for inhibition by little substance, the high end for a need for much substance. For orientation: inhibition means the relative decrease from the control value, in per cent. A higher inhibition goes with strong suppression.
